Data published in ChEMBL document CHEMBL3352416, “Discovery of carbohybrid-based 2-aminopyrimidine analogues as a new class of rapid-acting antimalarial agents using image-based cytological profiling assay” (J Med Chem, 2014).
The source made the active and inactive calls. The calls are words filed in the database; no cut-off is given here.

Legend:
[1] = Cytotoxicity against human HepG2 cells after 48 hrs by resazurin based assay; type: cell-based
Outline: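 Cells grown in DMEM with 10% FBS and 1% antibiotic-antimycotic at 37 °C, 5% CO2. Viability read by resazurin reduction. CC50 derived; amphotericin B used as positive cytotoxicity control.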

Plasmodium falciparum [2] = test: Antimalarial activity against Plasmodium falciparum HB3 assessed as increase in schizonts parasite stage accumulation index at 10 uM treated at 42 hrs post-invasion for 24 hrs by automated image mining based cytological profiling assay; type: functional
Outline: (§1)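 Tightly synchronized cultures exposed from the 42 hpi mid-schizont point for 24 h to 10 µM final. Host cells stained with wheat germ agglutinin-AlexaFluor 488, parasite nuclei with DAPI and live-parasite mitochondria with Mitotracker Red CMXRos. Infected and viable parasitaemia and stage proportions quantified by automated image mining. Stage accumulation indices and parasitaemia reduction index derived.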

Plasmodium falciparum [3] = test: Antimalarial activity against tightly synchronized Plasmodium falciparum HB3 assessed as parasite stage accumulation index at early ring stages at 10 uM treated at 6 hrs post-invasion for continuous duration of 36 hrs by automated image mining based cytological profiling assay; type: functional
Plasmodium falciparum [4] = test: Antimalarial activity against tightly synchronized Plasmodium falciparum K1 assessed as parasite stage accumulation index at trophozoites stages at 10 uM treated at 6 hrs post-invasion for continuous duration of 36 hrs by automated image mining based cytological profiling assay; type: functional
Plasmodium falciparum [5] = test: Antimalarial activity against tightly synchronized Plasmodium falciparum HB3 assessed as parasite stage accumulation index at late ring stages at 10 uM treated at 18 hrs post-invasion for continuous duration of 36 hrs by automated image mining based cytological profiling assay; type: functional
Outline: (§2)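 Tightly synchronized cultures exposed to 10 µM final from 6 hpi (early ring), 18 hpi (late ring) or 30 hpi (mid-trophozoite) for a continuous 36 h. Erythrocytes stained with WGA-AlexaFluor 488, parasite nuclei with DAPI, functional mitochondria with Mitotracker Red CMXRos. Stages (early rings, late rings, trophozoites, schizonts) classified by nuclear spot number and size. Viable parasitaemia and stage accumulation index obtained by automated image analysis.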

Plasmodium falciparum [6] = test: Antimalarial activity against tightly synchronized Plasmodium falciparum K1 assessed as parasite stage accumulation index at schizonts stages at 10 uM treated at 6 hrs post-invasion for continuous duration of 36 hrs by automated image mining based cytological profiling assay; type: functional; outline: as §2
Plasmodium falciparum [7] = test: Antimalarial activity against tightly synchronized Plasmodium falciparum W2 assessed as parasite stage accumulation index at schizonts stages at 10 uM treated at 18 hrs post-invasion for continuous duration of 36 hrs by automated image mining based cytological profiling assay; type: functional
Plasmodium falciparum [8] = test: Antimalarial activity against Plasmodium falciparum W2 assessed as reduction in parasite stage accumulation index at 10 uM treated at 42 hrs post-invasion for 24 hrs by automated image mining based cytological profiling assay; type: functional, organism-based; outline: as §1
Plasmodium falciparum [9] = test: Antimalarial activity against tightly synchronized Plasmodium falciparum K1 assessed as parasite stage accumulation index at trophozoites stages at 10 uM treated at 18 hrs post-invasion for continuous duration of 36 hrs by automated image mining based cytological profiling assay; type: functional; outline: as §2
Plasmodium falciparum [10] = test: Antimalarial activity against Plasmodium falciparum HB3 assessed as reduction in culture parasitaemia level at 10 uM treated at 42 hrs post-invasion for 24 hrs by automated image mining based cytological profiling assay; type: functional; outline: as §1
Plasmodium falciparum [11] = test: Antimalarial activity against tightly synchronized Plasmodium falciparum K1 assessed as parasite stage accumulation index at schizonts stages at 10 uM treated at 30 hrs post-invasion for continuous duration of 36 hrs by automated image mining based cytological profiling assay; type: functional; outline: as §2
Plasmodium falciparum [12] = test: Antimalarial activity against tightly synchronized Plasmodium falciparum K1 assessed as parasite stage accumulation index at late ring stages at 10 uM treated at 6 hrs post-invasion for continuous duration of 36 hrs by automated image mining based cytological profiling assay; type: functional
Plasmodium falciparum [13] = test: Antimalarial activity against tightly synchronized Plasmodium falciparum HB3 assessed as parasite stage accumulation index at late ring stages at 10 uM treated at 6 hrs post-invasion for continuous duration of 36 hrs by automated image mining based cytological profiling assay; type: functional; outline: as §2
Plasmodium falciparum [14] = test: Antimalarial activity against Plasmodium falciparum W2 assessed as increase in schizonts parasite stage accumulation index at 10 uM treated at 42 hrs post-invasion for 24 hrs by automated image mining based cytological profiling assay; type: functional, organism-based; outline: as §1
Plasmodium falciparum [15] = test: Antimalarial activity against tightly synchronized Plasmodium falciparum K1 assessed as parasite stage accumulation index at late ring stages at 10 uM treated at 18 hrs post-invasion for continuous duration of 36 hrs by automated image mining based cytological profiling assay; type: functional; outline: as §2
Plasmodium falciparum [16] = test: Antimalarial activity against tightly synchronized Plasmodium falciparum HB3 assessed as parasite stage accumulation index at schizonts stages at 10 uM treated at 30 hrs post-invasion for continuous duration of 36 hrs by automated image mining based cytological profiling assay; type: functional
Plasmodium falciparum [17] = test: Antimalarial activity against tightly synchronized Plasmodium falciparum W2 assessed as parasite stage accumulation index at trophozoites stages at 10 uM treated at 18 hrs post-invasion for continuous duration of 36 hrs by automated image mining based cytological profiling assay; type: functional
Plasmodium falciparum [18] = test: Antimalarial activity against tightly synchronized Plasmodium falciparum W2 assessed as parasite stage accumulation index at early ring stages at 10 uM treated at 6 hrs post-invasion for continuous duration of 36 hrs by automated image mining based cytological profiling assay; type: functional; outline: as §2
Plasmodium falciparum [19] = test: Antimalarial activity against Plasmodium falciparum HB3 assessed as reduction in parasite stage accumulation index at 10 uM treated at 42 hrs post-invasion for 24 hrs by automated image mining based cytological profiling assay; type: functional; outline: as §1
Plasmodium falciparum [20] = test: Antimalarial activity against tightly synchronized Plasmodium falciparum HB3 assessed as parasite stage accumulation index at trophozoites stages at 10 uM treated at 6 hrs post-invasion for continuous duration of 36 hrs by automated image mining based cytological profiling assay; type: functional; outline: as §2
Plasmodium falciparum [21] = test: Antimalarial activity against tightly synchronized Plasmodium falciparum W2 assessed as parasite stage accumulation index at trophozoites stages at 10 uM treated at 30 hrs post-invasion for continuous duration of 36 hrs by automated image mining based cytological profiling assay; type: functional; outline: as §2
Plasmodium falciparum [22] = test: Antimalarial activity against Plasmodium falciparum K1 assessed as reduction in parasite stage accumulation index at 10 uM treated at 42 hrs post-invasion for 24 hrs by automated image mining based cytological profiling assay; type: functional, organism-based; outline: as §1
Plasmodium falciparum [23] = test: Antimalarial activity against tightly synchronized Plasmodium falciparum W2 assessed as parasite stage accumulation index at schizonts stages at 10 uM treated at 30 hrs post-invasion for continuous duration of 36 hrs by automated image mining based cytological profiling assay; type: functional
Plasmodium falciparum [24] = test: Antimalarial activity against tightly synchronized Plasmodium falciparum W2 assessed as parasite stage accumulation index at trophozoites stages at 10 uM treated at 6 hrs post-invasion for continuous duration of 36 hrs by automated image mining based cytological profiling assay; type: functional
Plasmodium falciparum [25] = test: Antimalarial activity against tightly synchronized Plasmodium falciparum K1 assessed as parasite stage accumulation index at schizonts stages at 10 uM treated at 18 hrs post-invasion for continuous duration of 36 hrs by automated image mining based cytological profiling assay; type: functional; outline: as §2
Plasmodium falciparum [26] = test: Antimalarial activity against tightly synchronized Plasmodium falciparum W2 assessed as parasite stage accumulation index at late ring stages at 10 uM treated at 6 hrs post-invasion for continuous duration of 36 hrs by automated image mining based cytological profiling assay; type: functional
Plasmodium falciparum [27] = test: Antimalarial activity against tightly synchronized Plasmodium falciparum HB3 assessed as parasite stage accumulation index at schizonts stages at 10 uM treated at 6 hrs post-invasion for continuous duration of 36 hrs by automated image mining based cytological profiling assay; type: functional; outline: as §2
Plasmodium falciparum [28] = test: Antimalarial activity against tightly synchronized Plasmodium falciparum HB3 assessed as parasite stage accumulation index at trophozoites stages at 10 uM treated at 30 hrs post-invasion for continuous duration of 36 hrs by automated image mining based cytological profiling assay; type: functional
Plasmodium falciparum [29] = test: Antimalarial activity against tightly synchronized Plasmodium falciparum W2 assessed as parasite stage accumulation index at late ring stages at 10 uM treated at 18 hrs post-invasion for continuous duration of 36 hrs by automated image mining based cytological profiling assay; type: functional; outline: as §2
Plasmodium falciparum [30] = test: Antimalarial activity against tightly synchronized Plasmodium falciparum K1 assessed as parasite stage accumulation index at trophozoites stages at 10 uM treated at 30 hrs post-invasion for continuous duration of 36 hrs by automated image mining based cytological profiling assay; type: functional; outline: as §2
Plasmodium falciparum [31] = test: Antimalarial activity against Plasmodium falciparum K1 assessed as increase in schizonts parasite stage accumulation index at 10 uM treated at 42 hrs post-invasion for 24 hrs by automated image mining based cytological profiling assay; type: functional, organism-based; outline: as §1
Plasmodium falciparum [32] = test: Antimalarial activity against Plasmodium falciparum K1 assessed as reduction in culture parasitaemia level at 10 uM treated at 42 hrs post-invasion for 24 hrs by automated image mining based cytological profiling assay; type: functional, organism-based; outline: as §1
Plasmodium falciparum [33] = test: Antimalarial activity against tightly synchronized Plasmodium falciparum W2 assessed as parasite stage accumulation index at schizonts stages at 10 uM treated at 6 hrs post-invasion for continuous duration of 36 hrs by automated image mining based cytological profiling assay; type: functional; outline: as §2
Plasmodium falciparum [34] = test: Antimalarial activity against tightly synchronized Plasmodium falciparum K1 assessed as parasite stage accumulation index at early ring stages at 10 uM treated at 6 hrs post-invasion for continuous duration of 36 hrs by automated image mining based cytological profiling assay; type: functional; outline: as §2
Plasmodium falciparum [35] = test: Antimalarial activity against tightly synchronized Plasmodium falciparum HB3 assessed as parasite stage accumulation index at schizonts stages at 10 uM treated at 18 hrs post-invasion for continuous duration of 36 hrs by automated image mining based cytological profiling assay; type: functional; outline: as §2
Plasmodium falciparum [36] = test: Antimalarial activity against tightly synchronized Plasmodium falciparum HB3 assessed as parasite stage accumulation index at trophozoites stages at 10 uM treated at 18 hrs post-invasion for continuous duration of 36 hrs by automated image mining based cytological profiling assay; type: functional; outline: as §2
Plasmodium falciparum [37] = test: Antimalarial activity against Plasmodium falciparum W2 assessed as reduction in culture parasitaemia level at 10 uM treated at 42 hrs post-invasion for 24 hrs by automated image mining based cytological profiling assay; type: functional, organism-based; outline: as §1

Q: Which CC50 at 48 h [1] does the source give for `C[C@@H]1[C@H](O)[C@@H](C)/C=C/C=C/C=C/C=C/C=C/C=C/C=C/[C@H](O[C@@H]2O[C@H](C)[C@@H](O)[C@H](N)[C@@H]2O)C[C@@H]2O[C@](O)(C[C@@H](O)C[C@@H](O)[C@H](O)CC[C@@H](O)C[C@@H](O)CC(=O)O[C@H]1C)C[C@H](O)[C@H]2C(=O)O` [AMPHOTERICIN B] here?
A: The CC50 at 48 h was 40 µM.

Q: Which results are given for `CC(=O)N[C@@H]1[C@@H](O)[C@H](O)[C@@H](CO)O[C@H]1O` [N-ACETYLGLUCOSAMINE]?
A: inhibition (Plasmodium falciparum [2]): inactive; Activity (Plasmodium falciparum [3]): 1.4; Activity (Plasmodium falciparum [4]): 0.8; Activity (Plasmodium falciparum [5]): 1; Activity (Plasmodium falciparum [6]): 0.66; Activity (Plasmodium falciparum [7]): 1.08; inhibition (Plasmodium falciparum [8]): Active; Activity (Plasmodium falciparum [9]): 1.18; inhibition (Plasmodium falciparum [10]): Active; Activity (Plasmodium falciparum [11]): 1.04; Activity (Plasmodium falciparum [12]): 1.32; Activity (Plasmodium falciparum [13]): 2.14; inhibition (Plasmodium falciparum [14]): inactive; Activity (Plasmodium falciparum [15]): 0.86; Activity (Plasmodium falciparum [16]): 0.7; Activity (Plasmodium falciparum [17]): 1.12; Activity (Plasmodium falciparum [18]): 1.52; inhibition (Plasmodium falciparum [19]): Active; Activity (Plasmodium falciparum [20]): 0.78; Activity (Plasmodium falciparum [21]): 0.34; inhibition (Plasmodium falciparum [22]): Active; Activity (Plasmodium falciparum [23]): 1.4; Activity (Plasmodium falciparum [24]): 0.92; Activity (Plasmodium falciparum [25]): 0.64; Activity (Plasmodium falciparum [26]): 0.88; Activity (Plasmodium falciparum [27]): 0.29; Activity (Plasmodium falciparum [28]): 0.87; Activity (Plasmodium falciparum [29]): 0.83; Activity (Plasmodium falciparum [30]): 0.96; inhibition (Plasmodium falciparum [31]): inactive; inhibition (Plasmodium falciparum [32]): Active; Activity (Plasmodium falciparum [33]): 0.54; Activity (Plasmodium falciparum [34]): 1.33; Activity (Plasmodium falciparum [35]): 0.51; Activity (Plasmodium falciparum [36]): 1.06; inhibition (Plasmodium falciparum [37]): Active
